The test system of data set [1] is Chikungunya virus. As to the kind of experiment: Antiviral activity against Chikungunya virus Indian Ocean 899 infected in African green monkey BGM cells assessed as inhibition of virus-induced cytopathic effect after 5 days by MTS/PMS based […] analysis. The class given is functional, organism-based. As to conditions: Indian Ocean 899, BGM, 120 h. In general terms: Damage to the host cells serves as the signal in cytopathic effect assays.

A short description of data set [2]: Cytotoxicity against African green monkey BGM cells assessed as reduction in cell viability after 5 days by MTS/PMS based microscopic analysis. As to conditions: chlorocebus aethiops. A digest of the protocol:
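Uninfected BGM cells (2.5 × 10^4 cells/well, adhered overnight) exposed to compound dilution series in MEM with 2% FBS at 37 °C, 5% CO2; metabolic activity read by MTS/PMS, with microscopic check of monolayer morphology. CC50 = concentration reducing overall metabolic activity by 50%, by logarithmic interpolation.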

The text below walks through data of ChEMBL document CHEMBL4477155, “Simplified Bryostatin Analogues Protect Cells from Chikungunya Virus-Induced Cell Death” (J Nat Prod, 2016).

In general, EC50 refers to the concentration that produces a half-maximal response. The term CC50 denotes the concentration at which the toxic effect on the cells reaches its halfway point. As for `CCC/C=C/C=C/C(=O)O[C@H]1/C(=C/C(=O)OC)C[C@H]2C[C@H]([C@@H](C)O)OC(=O)C[C@H](O)C[C@@H]3C[C@H](O)C(C)(C)[C@](O)(C[C@@H]4C/C(=C/C(=O)OC)C[C@H](/C=C/C(C)(C)[C@]1(O)O2)O4)O3`, the concentration for a half-maximal effect (EC50) in data set [1] is over 96 µM. Besides, the 50% cytotoxic concentration (CC50) at 120 h in data set [2] is over 96 µM.

As to `C=C1C[C@H]2C[C@@H]3O[C@@H](CCC3(C)C)C[C@@H](O)CC(=O)O[C@@H](CO)C[C@@H]3C/C(=C\C(=O)OC)[C@H](OC(=O)CCCCCCC)[C@@](O)(O3)C(C)(C)/C=C/[C@@H](C1)O2`, in data set [1], the concentration for a half-maximal effect (EC50) was found to be 0.35 µM.

With `CCC/C=C/C=C/C(=O)O[C@H]1/C(=C/C(=O)OC)C[C@H]2C[C@H]([C@@H](C)O)OC(=O)C[C@H](O)C[C@@H]3C[C@H](OC(C)=O)C(C)(C)[C@](O)(C[C@@H]4C/C(=C/C(=O)OC)C[C@H](/C=C/C(C)(C)[C@]1(O)O2)O4)O3` [BRYOSTATIN 1], the 50% effective concentration (EC50) in data set [1] is over 96 µM.
